Experimental data as given in publication PMC12416921 (RSC Medicinal Chemistry, 2025).
Read-outs that look alike come from different tables or passages of the source.

Test system: A549 human cancer cell line
Assay: A549 differential cytotoxicity
Format: cell-based
Conditions: for HCR (hypoxia cytotoxicity ratio): A549, oxic vs anoxic IC50, 4 h incubation then 48 h oxic exposure; for IC50: Homo sapiens
In short: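 A549 cells plated at 6000/well in MEM-alpha with 10% FBS and 0.02 mM 2′-deoxycytidine, attached 2 h. Anoxic arm in a Coy chamber with preconditioned medium and degassed plates; normoxic arm at 95% air/5% CO2. Final 50 μg mL−1 to 5 pg mL−1, duplicate wells. 4 h exposure, then 48 h aerobic without media change.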

[1] = A549, read-out: IC50 [anoxic] (μM) ± SEM
[2] = A549, read-out: IC50 [oxic] (μM) ± SEM

| Structure (SMILES) | HCR (hypoxia cytotoxicity ratio) | IC50 [1] | IC50 [2] |
| --- | --- | --- | --- |
| COc1cc(C2=CCCc3c2ccc(OC)c3OCc2cnc([N+](=O)[O-])n2C)cc(OC)c1OC [KGP105 (15), 5-(((2-Methoxy-5-(3,4,5-trimethoxyphenyl)-7,8-dihydronaphthalen-1-yl)oxy)methyl)-1-methyl-2-nitro-1H-imidazole] | 6.2 | 0.04 ± 0.003 µM | 0.25 ± 0.02 µM |
| COc1cc(C2=CCCc3c2ccc(OC)c3OCc2ccc([N+](=O)[O-])s2)cc(OC)c1OC [KGP24 (12), 2-(((2-Methoxy-5-(3,4,5-trimethoxyphenyl)-7,8-dihydronaphthalen-1-yl)oxy)methyl)-5-nitrothiophene] | 1.0 | 0.48 ± 0.04 µM | 0.46 ± 0.05 µM |
| Nc1n[n+]([O-])c2ccccc2[n+]1[O-] [TPZ (1), tirapazamine, reference compound] | 8.9 | 7.1 µM | 63.5 µM |
| COc1ccc2c(C(=O)c3cc(OC)c(OC)c(OC)c3)c(-c3ccc(OC)c(OC(C)c4ccc([N+](=O)[O-])s4)c3)[nH]c2c1 (stereo not drawn) [KGP343 (24), (6-Methoxy-2-(4-methoxy-3-(1-(5-nitrothiophen-2-yl)ethoxy)phenyl)-1H-indol-3-yl)(3,4,5-trimethoxyphenyl)methanone] | 33.8 | 0.12 ± 0.06 µM | 4.06 ± 1.89 µM |
| COc1cc(C2=CCCCc3c2ccc(OC)c3OC(C)c2cnc([N+](=O)[O-])n2C)cc(OC)c1OC (stereo not drawn) [KGP292 (22), 5-(1-((3-Methoxy-9-(3,4,5-trimethoxyphenyl)-6,7-dihydro-5H-benzo[7]annulen-4-yl)oxy)ethyl)-1-methyl-2-nitro-1H-imidazole] | 4.8 | 0.14 ± 0.04 µM | 0.67 ± 0.13 µM |
| COc1ccc2c(C(=O)c3cc(OC)c(OC)c(OC)c3)c(-c3ccc(OC)c(OC(C)(C)c4ccc([N+](=O)[O-])s4)c3)[nH]c2c1 [KGP354 (25), (6-Methoxy-2-(4-methoxy-3-((2-(5-nitrothiophen-2-yl)propan-2-yl)oxy)phenyl)-1H-indol-3-yl)(3,4,5-trimethoxyphenyl)methanone] | 79 | 0.07 ± 0.02 µM | 5.53 ± 2.22 µM |
| COc1cc(C2=CCCCc3c2ccc(OC)c3OC(C)c2ccc([N+](=O)[O-])s2)cc(OC)c1OC (stereo not drawn) [KGP304 (20), 2-(1-((3-Methoxy-9-(3,4,5-trimethoxyphenyl)-6,7-dihydro-5H-benzo[7]annulen-4-yl)oxy)ethyl)-5-nitrothiophene] | 6.0 | 0.38 ± 0.12 µM | 2.27 ± 1.01 µM |
| COc1cc(C2=CCCc3c2ccc(OC)c3OC(C)c2cnc([N+](=O)[O-])n2C)cc(OC)c1OC (stereo not drawn) [KGP291 (16), 5-(1-((2-Methoxy-5-(3,4,5-trimethoxyphenyl)-7,8-dihydronaphthalen-1-yl)oxy)ethyl)-1-methyl-2-nitro-1H-imidazole] | 7.6 | 0.05 ± 0.004 µM | 0.38 ± 0.03 µM |
| COc1cc(C2=CCCc3c2ccc(OC)c3OC(C)c2ccc([N+](=O)[O-])s2)cc(OC)c1OC (stereo not drawn) [KGP25 (13), 2-(1-((2-Methoxy-5-(3,4,5-trimethoxyphenyl)-7,8-dihydronaphthalen-1-yl)oxy)ethyl)-5-nitrothiophene] | 11.0 | 0.25 ± 0.08 µM | 2.74 ± 1.13 µM |
| COc1cc(C2=CCCCc3c2ccc(OC)c3OCc2ccc([N+](=O)[O-])s2)cc(OC)c1OC [KGP305 (19), 2-(((3-Methoxy-9-(3,4,5-trimethoxyphenyl)-6,7-dihydro-5H-benzo[7]annulen-4-yl)oxy)methyl)-5-nitrothiophene] | 0.2 | 0.22 ± 0.09 µM | 0.05 ± 0.005 µM |
| COc1cc(C2=CCCCc3c2ccc(OC)c3OCc2cnc([N+](=O)[O-])n2C)cc(OC)c1OC [KGP293 (21), 5-(((3-Methoxy-9-(3,4,5-trimethoxyphenyl)-6,7-dihydro-5H-benzo[7]annulen-4-yl)oxy)methyl)-1-methyl-2-nitro-1H-imidazole] | 9.0 | 0.04 ± 0.005 µM | 0.36 ± 0.02 µM |
| COc1cc(C2=CCCc3c2ccc(OC)c3OC(C)(C)c2ccc([N+](=O)[O-])s2)cc(OC)c1OC [KGP66 (14), 2-(2-((2-Methoxy-5-(3,4,5-trimethoxyphenyl)-7,8-dihydronaphthalen-1-yl)oxy)propan-2-yl)-5-nitrothiophene] | 2.6 | 0.05 ± 0.01 µM | 0.13 ± 0.06 µM |
| COc1ccc2c(C(=O)c3cc(OC)c(OC)c(OC)c3)c(-c3ccc(OC)c(OCc4ccc([N+](=O)[O-])s4)c3)[nH]c2c1 [KGP311 (23), (6-Methoxy-2-(4-methoxy-3-((5-nitrothiophen-2-yl)methoxy)phenyl)-1H-indol-3-yl)(3,4,5-trimethoxyphenyl)methanone] | 79.7 | 0.07 ± 0.04 µM | 5.58 ± 3.59 µM |
